In ChEMBL document CHEMBL1649475, “In vivo pharmacodynamic profile of tigecycline against phenotypically diverse Escherichia coli and Klebsiella pneumoniae isolates” (Antimicrob Agents Chemother, 2009):
In brackets after ≈: the same amount, converted by molar mass.

Legend:
[1] = Ratio of fAUC to MIC in Escherichia coli isolate 54-infected ICR mouse at 80% maximal effective concentration; format: functional
In short: (§1)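 EI50, EI80 and the static exposure were read from fitted curves. Free AUC came from earlier mouse PK using concentration-dependent protein binding set at Cmax. MICs were run in triplicate by CLSI broth microdilution in Mueller-Hinton broth prepared <12 h before testing, or by Etest.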

Klebsiella pneumoniae [2] = assay: Antibacterial activity against extended-spectrum beta-lactamase producing Klebsiella pneumoniae isolate 320 infected in ICR mouse assessed as change in bacterial load at 6.25 to 50 mg/kg, sc; format: functional; details: dose mg/kg 6.25-50; route subcutaneous
In short: (§2)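 Female CD-1/ICR mice (~25 g) were made neutropenic with intraperitoneal cyclophosphamide, 150 mg/kg 4 days and 100 mg/kg 1 day before inoculation. Isolates were grown on blood agar at 35°C for 18–24 h, and 0.1 ml of 10^7 CFU/ml was injected intramuscularly per thigh. At 2 h, tigecycline in saline was given sc as single or multiple doses of 3.125–50 mg/kg. Thighs were homogenized at 24 h and plated. Read-out was mean change in log10 CFU/ml versus 0-h controls, three mice per group.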

[3] = Ratio of fAUC to MIC in extended-spectrum beta-lactamase producing Klebsiella pneumoniae isolate 320-infected ICR mouse at 80% maximal effective concentration; format: functional; in short: as §1
[4] = Ratio of fAUC to MIC in carbapenemase producing Klebsiella pneumoniae isolate 321-infected ICR mouse at bacteriostatic concentration; format: functional; in short: as §1
[5] = Ratio of fAUC to MIC in extended-spectrum beta-lactamase producing Escherichia coli isolate 321-infected ICR mouse at bacteriostatic concentration; format: functional; in short: as §1
[6] = Ratio of fAUC to MIC in extended-spectrum beta-lactamase producing Escherichia coli isolate 315-infected ICR mouse at 80% maximal effective concentration; format: functional; in short: as §1
[7] = Ratio of fAUC to MIC in Escherichia coli isolate 54-infected ICR mouse at bacteriostatic concentration; format: functional; in short: as §1
Klebsiella pneumoniae [8] = assay: Antibacterial activity against extended-spectrum beta-lactamase producing Klebsiella pneumoniae isolate 320 by broth microdilution method; format: functional
In short: (§3)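 Tigecycline MICs by broth microdilution per CLSI guidelines, run in triplicate. Mueller-Hinton broth was prepared fresh less than 12 h before testing.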

Mus musculus = assay: AUC in ICR mouse at 6.25 mg/kg, sc; details: in vivo
Escherichia coli [9] = assay: Antibacterial activity against Escherichia coli isolate 120 by broth microdilution method; format: functional; in short: as §3
Klebsiella pneumoniae [10] = assay: Antibacterial activity against Klebsiella pneumoniae isolate 135 by broth microdilution method; format: functional; in short: as §3
[11] = Half life in ICR mouse at 50 mg/kg, sc; format: ADME, organism-based; design: dose 50 mg/kg, route subcutaneous; details: in vivo
[12] = Ratio of fAUC to MIC in extended-spectrum beta-lactamase producing Escherichia coli isolate 322-infected ICR mouse at 80% maximal effective concentration; format: functional; in short: as §1
Escherichia coli [13] = assay: Antibacterial activity against extended-spectrum beta-lactamase producing Escherichia coli isolate 315 by broth microdilution method; format: functional; in short: as §3
[14] = Ratio of fAUC to MIC in extended-spectrum beta-lactamase producing Escherichia coli isolate 321-infected ICR mouse at 50% maximal effective concentration; format: functional; in short: as §1
[15] = Ratio of fAUC to MIC in Klebsiella pneumoniae isolate 134-infected ICR mouse at 80% maximal effective concentration; format: functional; in short: as §1
[16] = Ratio of fAUC to MIC in Klebsiella pneumoniae isolate 135 at bacteriostatic concentration; format: functional; in short: as §1
Klebsiella pneumoniae [17] = assay: Antibacterial activity against extended-spectrum beta-lactamase producing Klebsiella pneumoniae isolate 255 by broth microdilution method; format: functional; in short: as §3
Klebsiella pneumoniae [18] = assay: Antibacterial activity against Klebsiella pneumoniae isolate 134 infected in ICR mouse assessed as change in bacterial load at 6.25 to 50 mg/kg, sc; format: functional; details: dose mg/kg 6.25-50; route subcutaneous; in short: as §2
Escherichia coli [19] = assay: Antibacterial activity against extended-spectrum beta-lactamase producing Escherichia coli isolate 322 infected in ICR mouse assessed as change in bacterial load at 6.25 to 50 mg/kg, sc; format: functional; details: dose mg/kg 6.25-50; route subcutaneous; in short: as §2
[20] = Ratio of fAUC to MIC in Klebsiella pneumoniae isolate 135-infected ICR mouse at 80% maximal effective concentration; format: functional; in short: as §1
[21] = Ratio of fAUC to MIC in carbapenemase producing Klebsiella pneumoniae isolate 321-infected ICR mouse at 80% maximal effective concentration; format: functional; in short: as §1
[22] = Ratio of fAUC to MIC in Escherichia coli isolate 54-infected ICR mouse at 50% maximal effective concentration; format: functional; in short: as §1
Klebsiella pneumoniae [23] = assay: Antibacterial activity against carbapenemase producing Klebsiella pneumoniae isolate 321 by broth microdilution method; format: functional; in short: as §3
[24] = Ratio of fAUC to MIC in extended-spectrum beta-lactamase producing Escherichia coli isolate 321-infected ICR mouse at 80% maximal effective concentration; format: functional; in short: as §1
[25] = Ratio of fAUC to MIC in Klebsiella pneumoniae isolate 135-infected ICR mouse at 50% maximal effective concentration; format: functional; in short: as §1
[26] = Ratio of fAUC to MIC in extended-spectrum beta-lactamase producing Escherichia coli isolate 315-infected ICR mouse at bacteriostatic concentration; format: functional; in short: as §1
Escherichia coli [27] = assay: Antibacterial activity against extended-spectrum beta-lactamase producing Escherichia coli isolate 322 by broth microdilution method; format: functional; in short: as §3
Escherichia coli [28] = assay: Antibacterial activity against Escherichia coli isolate 54 infected in ICR mouse assessed as change in bacterial load at 6.25 to 50 mg/kg, sc; format: functional; details: dose mg/kg 6.25-50; route subcutaneous; in short: as §2

## CN(C)c1cc(NC(=O)CNC(C)(C)C)c(O)c2c1C[C@H]1C[C@H]3[C@H](N(C)C)C(O)=C(C(N)=O)C(=O)[C@@]3(O)C(O)=C1C2=O [TIGECYCLINE]
[1]
  fAUC/MIC: 7.7
Klebsiella pneumoniae [2]
  log10CFU/ml: -1.12
[3]
  fAUC/MIC: 3.27
[4]
  fAUC/MIC: 5.47
[5]
  fAUC/MIC: 6.83
[6]
  fAUC/MIC: 4.46
[7]
  fAUC/MIC: 5.96
Klebsiella pneumoniae [8]
  MIC: 2 mg/L (≈ 3.41 µM)
Mus musculus
  AUC: 4.8 µg·h/mL
Escherichia coli [9]
  MIC: 0.125 mg/L (≈ 0.213 µM)
Klebsiella pneumoniae [10]
  MIC: 0.5 mg/L (≈ 0.854 µM)
[11]
  half-life: 9.9 h
[12]
  fAUC/MIC: 10.6
Escherichia coli [13]
  MIC: 0.5 mg/L (≈ 0.854 µM)
[14]
  fAUC/MIC: 6.4
[15]
  fAUC/MIC: 10
[16]
  fAUC/MIC: 5.4
Klebsiella pneumoniae [17]
  MIC: 2 mg/L (≈ 3.41 µM)
Klebsiella pneumoniae [18]
  log10CFU/ml: -1.42
Escherichia coli [19]
  log10CFU/ml: -2.4
[20]
  fAUC/MIC: 7.78
[21]
  fAUC/MIC: 7.48
[22]
  fAUC/MIC: 5.19
Klebsiella pneumoniae [23]
  MIC: 0.5 mg/L (≈ 0.854 µM)
[24]
  fAUC/MIC: 9.07
[25]
  fAUC/MIC: 3.62
[26]
  fAUC/MIC: 3.88
Escherichia coli [27]
  MIC: 0.25 mg/L (≈ 0.427 µM)
Escherichia coli [28]
  log10CFU/ml: -2.05
